In ChEMBL document CHEMBL1158827, “Free-radical-scavenging and xanthine oxidase inhibitory constituents from Stereospermum personatum” (J Nat Prod, 2005):
Active and inactive are the calls of the source. No cut-off for these calls is given here.

Assays:
[1] = Antioxidant activity assessed as DPPH scavenging activity; format: functional
How it was run: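 SC50 is the concentration scavenging 50% of the DPPH free radical under the assay conditions. It was obtained by linear regression over at least five concentrations, each in triplicate, and reported as the mean.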

[2] = target: T1, Xanthine dehydrogenase/oxidase (Homo sapiens, UniProt P47989); test: Inhibition of xanthine oxidase at 50 ug/ml
T1 sequence (P47989 whole entry): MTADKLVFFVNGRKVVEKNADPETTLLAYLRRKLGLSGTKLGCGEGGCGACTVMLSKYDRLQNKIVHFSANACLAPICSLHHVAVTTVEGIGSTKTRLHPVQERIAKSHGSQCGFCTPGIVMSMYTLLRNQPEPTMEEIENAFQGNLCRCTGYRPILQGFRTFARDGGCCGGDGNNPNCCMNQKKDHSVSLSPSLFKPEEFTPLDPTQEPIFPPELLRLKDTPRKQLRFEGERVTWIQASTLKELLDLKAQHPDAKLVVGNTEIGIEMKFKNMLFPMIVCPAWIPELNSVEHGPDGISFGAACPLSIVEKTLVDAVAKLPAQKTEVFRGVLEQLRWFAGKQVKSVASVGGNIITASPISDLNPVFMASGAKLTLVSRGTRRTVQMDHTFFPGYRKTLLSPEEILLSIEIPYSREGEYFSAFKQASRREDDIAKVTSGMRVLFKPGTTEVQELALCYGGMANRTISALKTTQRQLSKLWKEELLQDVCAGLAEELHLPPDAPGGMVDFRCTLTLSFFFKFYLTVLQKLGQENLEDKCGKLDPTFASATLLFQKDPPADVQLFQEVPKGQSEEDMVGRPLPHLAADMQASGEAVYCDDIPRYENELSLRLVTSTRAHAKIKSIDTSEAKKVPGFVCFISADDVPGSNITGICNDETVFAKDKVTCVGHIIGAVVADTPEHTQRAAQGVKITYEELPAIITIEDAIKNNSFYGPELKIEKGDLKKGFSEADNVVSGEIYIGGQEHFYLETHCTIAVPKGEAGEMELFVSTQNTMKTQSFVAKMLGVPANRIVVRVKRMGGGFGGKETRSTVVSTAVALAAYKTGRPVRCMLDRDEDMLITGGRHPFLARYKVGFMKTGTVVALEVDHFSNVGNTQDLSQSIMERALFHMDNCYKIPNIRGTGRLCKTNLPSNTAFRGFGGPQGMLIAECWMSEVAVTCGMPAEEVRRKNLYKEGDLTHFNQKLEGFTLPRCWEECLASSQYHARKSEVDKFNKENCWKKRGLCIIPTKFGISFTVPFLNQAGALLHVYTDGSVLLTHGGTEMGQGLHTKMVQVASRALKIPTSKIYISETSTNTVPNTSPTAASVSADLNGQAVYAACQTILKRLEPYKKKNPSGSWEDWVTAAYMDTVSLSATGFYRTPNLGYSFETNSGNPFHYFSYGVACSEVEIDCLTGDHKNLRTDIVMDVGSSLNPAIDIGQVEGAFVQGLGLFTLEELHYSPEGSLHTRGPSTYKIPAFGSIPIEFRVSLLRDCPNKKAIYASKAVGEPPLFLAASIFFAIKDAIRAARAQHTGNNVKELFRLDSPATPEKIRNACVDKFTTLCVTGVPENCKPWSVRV
How it was run: (§1)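 Single-concentration screen at 50 µg/mL. Samples showing less than 10% activity at this level were not carried forward to IC50 or SC50 determination.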

[3] = target: T1, Xanthine dehydrogenase/oxidase; test: Inhibition of xanthine oxidase
[4] = target: T1, Xanthine dehydrogenase/oxidase; test: Inhibition of xanthine oxidase at 132 uM
[5] = Antioxidant activity assessed as DPPH scavenging activity at 50 ug/ml; format: functional; how it was run: as §1

In the case of COc1cc(/C=C/C(=O)O)ccc1O [FERULATE], the SC50 [1] is reported as 32.5 µM and the Activity [2] is reported as “Not Active”.

COc1cc(C[C@@H]2COC[C@@H]2C(O)c2ccc(O)c(OC)c2)ccc1O (stereo partly drawn) gave an IC50 [3] of 111 µM and an SC50 [1] of 15.2 µM.

With COc1cc(COC/C=C/c2cc(OC)c(OC)c(OC)c2)ccc1O the SC50 [1] was 7.58 µM and the Activity [2] was “Not Active”.

In the case of COc1cc(C[C@]2(O)CO[C@@H](c3ccc(O)c(OC)c3)[C@@H]2CO)ccc1O [OLIVIL], the inhibition at 132 µM [4] is reported as 23.6% and the SC50 [1] is reported as 15.1 µM.

In the case of COc1cc([C@H]2c3cc(O)c(OC)cc3C[C@@](O)(CO)[C@@H]2CO)ccc1O, the IC50 [3] is reported as 101 µM and the SC50 [1] is reported as 17.4 µM.

For COc1ccc2c(c1)C(=O)c1c(ccc(CCC(C)=O)c1C)C2=O [STEREQUINONE G], the Activity [5] was “inactive” and the Activity [2] was “Not Active”.

For Cc1c(CCC(C)O)ccc2c1C(=O)c1ccccc1C2=O (stereo not drawn) [STEREQUINONE H], the Activity [5] was “inactive” and the Activity [2] was “Not Active”.

For CC1=CCc2c1cc1c(c2C)C(=O)c2ccccc2C1=O [STEREQUINONE A], the Activity [5] was “inactive” and the Activity [2] was “Not Active”.

In the case of CC(=O)CCc1ccc2c(c1C)C(=O)c1ccccc1C2=O [STEREQUINONE F], the Activity [5] is reported as “inactive” and the Activity [2] is reported as “Not Active”.

Work on Cc1c(C)c2c(c(C)c1O)CCC(C)(C(=O)O)O2 (stereo not drawn) yielded an SC50 [1] of 15.9 µM.

For COc1cc(C[C@@H](CO)[C@H](CO)Cc2ccc(O)c(OC)c2)ccc1O [(+)-SECOISOLARICIRESINOL], the IC50 [3] was 213 µM and the SC50 [1] was 12.5 µM.

With COc1ccc2c(c1)C(=O)C1(O)C(=CC3=C(C)CCC3=C1C)C2=O (stereo not drawn) [STEREQUINONE I] the Activity [5] was “inactive” and the Activity [2] was “Not Active”.
